Measured values reported in ChEMBL document CHEMBL4020718, “Trifluoromethyl arylamides with antileukemia effect and intracellular inhibitory activity over serine/arginine-rich protein kinases (SRPKs)” (Eur J Med Chem, 2017).
Active and inactive are the calls of the source. The calls are words filed in the database; no cut-off is given here.

What was measured:
HL-60 [1] = experiment: Cytotoxicity against human HL60 cells assessed as reduction in cell viability up to 200 uM after 48 hrs by MTT assay; type: functional, cell-based
In short: (§1)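 Cells (7x10^4/well) in RPMI-1640 with 10% FBS, 37 °C, 5% CO2; exposed to compound dilutions 0–200 µM (medium with 10% FBS, 0.4% DMSO) for 48 h. MTT added, 3 h at 37 °C, formazan dissolved in DMSO, absorbance 540 nm. IC50 from concentration–response; means ± standard deviation of three independent experiments.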

Jurkat = experiment: Cytotoxicity against human Jurkat cells assessed as reduction in cell viability up to 200 uM after 48 hrs by MTT assay; type: functional, cell-based; in short: as §1
NALM-6 [2] = experiment: Cytotoxicity against human NALM6 cells assessed as reduction in cell viability up to 200 uM after 48 hrs by MTT assay; type: functional, cell-based; in short: as §1
NALM-6 [3] = experiment: Induction of autophagy in human NALM6 cells at 20 uM after 24 hrs by acridin orange staining based fluorescence microscopy; type: functional, cell-based
In short: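 Nalm6 (7x10^4/well) exposed 24 h to 20 µM or 0.4% DMSO, washed in PBS, stained with 1 µM acridine orange at 37 °C for 15 min, washed, resuspended in PBS; autophagosomes (red fluorescence) viewed by fluorescence microscopy; three experiments.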

PBMC = experiment: Cytotoxicity against PHA-stimulated human PBMC assessed as reduction in cell viability at 25 uM after 48 hrs by MTT assay; type: cell-based
In short: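 Primary peripheral blood mononuclear cells seeded 1x10^5/well in complete RPMI; treated with 25 µM for 48 h. Viability by MTT (3 h, 37 °C, DMSO solubilization, 540 nm), vehicle taken as 100% viability; triplicate experiments, means ± standard deviation.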

NALM-6 [4] = experiment: Synergistic cytotoxicity against human NALM6 cells assessed as reduction in cell viability by measuring combination index at 4.3 uM after 48 hrs in presence of 0.5 nM vincristine by MTT assay; type: functional
NALM-6 [5] = experiment: Synergistic cytotoxicity against human NALM6 cells assessed as reduction in cell viability by measuring combination index at 8.5 uM after 48 hrs in presence of 1 nM vincristine by MTT assay; type: functional
NALM-6 [6] = experiment: Induction of apoptosis in human NALM6 cells assessed as viable cells at 20 uM after 12 hrs by Annexin-V/FITC propidium iodide staining based flow cytometric analysis (reference value: 92.11%); type: functional; details: NALM-6, 12 h, read-out: Activity
NALM-6 [7] = experiment: Induction of apoptosis in human NALM6 cells assessed as early apoptotic cells at 20 uM after 12 hrs by Annexin-V/FITC propidium iodide staining based flow cytometric analysis (reference value: 7.40%); type: functional
NALM-6 [8] = experiment: Induction of apoptosis in human NALM6 cells assessed as late apoptotic cells at 20 uM after 12 hrs by Annexin-V/FITC propidium iodide staining based flow cytometric analysis (reference value: 0.45%); type: functional
NALM-6 [9] = experiment: Induction of apoptosis in human NALM6 cells assessed as necrotic cells at 20 uM after 12 hrs by Annexin-V/FITC propidium iodide staining based flow cytometric analysis (reference value: 0.04%); type: functional
NALM-6 [10] = experiment: Induction of apoptosis in human NALM6 cells assessed as viable cells at 20 uM after 24 hrs by Annexin-V/FITC propidium iodide staining based flow cytometric analysis (reference value: 90.10%); type: functional; details: NALM-6, 24 h, read-out: Activity
NALM-6 [11] = experiment: Induction of apoptosis in human NALM6 cells assessed as early apoptotic cells at 20 uM after 24 hrs by Annexin-V/FITC propidium iodide staining based flow cytometric analysis (reference value: 8.22%); type: functional
NALM-6 [12] = experiment: Induction of apoptosis in human NALM6 cells assessed as late apoptotic cells at 20 uM after 24 hrs by Annexin-V/FITC propidium iodide staining based flow cytometric analysis (reference value: 1.68%); type: functional
NALM-6 [13] = experiment: Induction of apoptosis in human NALM6 cells assessed as necrotic cells at 20 uM after 24 hrs by Annexin-V/FITC propidium iodide staining based flow cytometric analysis (reference value: 0%); type: functional
HL-60 [14] = experiment: Antiproliferative activity against human HL60 cells at 20 uM by trypan blue dye exclusion assay; type: functional, cell-based; details: TDE = time-dependent effect
In short: (§2)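 Nalm6 at 1x10^4 or HL60 at 1.5x10^4 cells per well exposed to 20 µM; DMSO (0.4% v/v) as control. Viable cells counted by trypan blue exclusion on a hemocytometer at 0, 24, 48, 72 and 96 h; growth inhibition relative to control.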

NALM-6 [15] = experiment: Antiproliferative activity against human NALM6 cells at 20 uM by trypan blue dye exclusion assay; type: functional, cell-based; details: TDE = time-dependent effect; in short: as §2
HL-60 [16] = experiment: Cytotoxicity against human HL60 cells assessed as cell growth inhibition at 20 uM after 96 hrs by trypan blue dye exclusion assay relative to control; type: functional; details: HL-60, 96 h, read-out: GI; in short: as §2
NALM-6 [17] = experiment: Cytotoxicity against human NALM6 cells assessed as cell growth inhibition at 20 uM after 96 hrs by trypan blue dye exclusion assay relative to control; type: functional; details: NALM-6, 96 h, read-out: GI; in short: as §2
Homo sapiens [18] = organism: Homo sapiens; experiment: Inhibition of SRPK in human NALM6 cells assessed as decrease in MAP2K1 mRNA expression level at 20 uM after 24 hrs by qRT-PCR analysis; type: cell-based
In short: (§3)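 Nalm6 given 20 µM for 24 h with 0.4% DMSO control; mRNA isolated with Tri Reagent, quantified spectrophotometrically, integrity checked on 1% agarose, then RT-PCR for target transcripts; one representative of three experiments.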

Homo sapiens [19] = organism: Homo sapiens; experiment: Inhibition of SRPK in human NALM6 cells assessed as decrease in MAP2K2 mRNA expression level at 20 uM after 24 hrs by qRT-PCR analysis; type: cell-based; in short: as §3
Homo sapiens [20] = organism: Homo sapiens; experiment: Inhibition of SRPK in human NALM6 cells assessed as decrease in VEGF mRNA expression level at 20 uM after 24 hrs by qRT-PCR analysis; type: cell-based; in short: as §3
Homo sapiens [21] = organism: Homo sapiens; experiment: Inhibition of SRPK in human NALM6 cell lysates assessed as reduction in phospho-SR epitopes signal at 20 uM after 24 hrs by Western blot analysis
In short: (§4)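 Nalm6 treated 24 h at 20 µM (DMSO vehicle control), lysed at 2x10^7 cells/mL in PBS with 1% NP40, 1 mM EDTA, 150 mM NaCl, 10 mM Tris pH 7.4 plus protease/phosphatase inhibitors; on ice 10 min, sonicated, spun 15000 xg; SDS-PAGE, PVDF, milk block overnight, primary and secondary antibody 2 h each; representative of three.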

NALM-6 [22] = experiment: Effect on actin expression level in human NALM6 cells at 20 uM after 24 hrs by qRT-PCR analysis; type: ADME, cell-based; details: nalm-6, 24 h
NALM-6 [23] = experiment: Effect on SRPK1 expression level in human NALM6 cells at 20 uM after 24 hrs by Western blot analysis; type: functional, cell-based; in short: as §4
NALM-6 [24] = experiment: Effect on SRPK2 expression level in human NALM6 cells at 20 uM after 24 hrs by Western blot analysis; type: functional, cell-based; in short: as §4
NALM-6 [25] = experiment: Effect on actin expression level in human NALM6 cells at 20 uM after 24 hrs by Western blot analysis; type: ADME, cell-based; details: nalm-6, 24 h; in short: as §4
Homo sapiens [26] = organism: Homo sapiens; experiment: Inhibition of SRPK in human NALM6 cells assessed as decrease in RON mRNA expression level at 20 uM after 24 hrs by qRT-PCR analysis; type: cell-based; in short: as §3
[27] = Homo sapiens, HL-60, 48 h, read-out: IC50
[28] = Homo sapiens, NALM-6, 48 h, read-out: IC50
[29] = Homo sapiens, Jurkat, 48 h, read-out: IC50

**Q.** With O=C(Nc1cc(C(F)(F)F)ccc1N1CCOCC1)c1ccncc1 as the compound, how does the IC50 (HL-60 [1]; hl-60) read?
**A.** Not Active

**Q.** And the IC50 (Jurkat; jurkat)?
**A.** Not Active

**Q.** What about the IC50 (NALM-6 [2]; nalm-6) of the same compound?
**A.** Not Active

**Q.** What does the source list for O=C(Nc1cc(C(F)(F)F)ccc1N1CCCC1)c1ccncc1?
**A.** IC50 (HL-60 [1]; hl-60): Not Active; IC50 (Jurkat; jurkat): Not Active; IC50 (NALM-6 [2]; nalm-6): Not Active

**Q.** Which results are given for O=C(Nc1cc(C(F)(F)F)ccc1N1CCCCC1)c1cccnc1Cl?
**A.** IC50 (HL-60 [1]; hl-60): Not Active; IC50 (Jurkat; jurkat): Not Active; IC50 (NALM-6 [2]; nalm-6): Not Active

**Q.** O=C(Nc1cc(C(F)(F)F)ccc1N1CCCCC1)c1ccccc1 was tested. Which IC50 (HL-60 [1]; hl-60) did it give?
**A.** Not Active

**Q.** And the IC50 (Jurkat; jurkat)?
**A.** Not Active

**Q.** And the IC50 (NALM-6 [2]; nalm-6)?
**A.** Not Active

**Q.** Which IC50 (HL-60 [1]; [27]) does the source give for O=C(Nc1cc(C(F)(F)F)ccc1NC1CCCCC1)c1cccnc1 here?
**A.** 48.3 µM

**Q.** What about the IC50 (Jurkat; jurkat) of the same compound?
**A.** Not Active

**Q.** What about the IC50 (NALM-6 [2]; [28]) of the same compound?
**A.** 52.3 µM

**Q.** What does the source list for O=C(Nc1cc(C(F)(F)F)ccc1Nc1ccc(Br)cc1)c1cccnc1?
**A.** Activity (NALM-6 [3]): Active; IC50 (HL-60 [1]; [27]): 8.5 µM; IC50 (Jurkat; [29]): 17.8 µM; IC50 (NALM-6 [2]; [28]): 17 µM; Activity (PBMC): Non-Toxic; CI (NALM-6 [4]): 0.45; CI (NALM-6 [5]): 0.78; viability at 20 µM (NALM-6 [6]): 87%; Activity (NALM-6 [7]): 12.33%; Activity (NALM-6 [8]): 0.67%; Activity (NALM-6 [9]): 0%; viability at 20 µM (NALM-6 [10]): 84.4%; Activity (NALM-6 [11]): 14.66%; Activity (NALM-6 [12]): 0.92%; Activity (NALM-6 [13]): 0.01%; Activity (HL-60 [14]): Tde; Activity (NALM-6 [15]): Tde; inhibition of growth at 20 µM (HL-60 [16]): 38%; inhibition of growth at 20 µM (NALM-6 [17]): 66%; inhibition (Homo sapiens [18]): Active; inhibition (Homo sapiens [19]): Active; inhibition (Homo sapiens [20]): Active; inhibition (Homo sapiens [21]): Active; Activity (NALM-6 [22]): Non-Toxic; Activity (NALM-6 [23]): inactive; Activity (NALM-6 [24]): inactive; Activity (NALM-6 [25]): Non-Toxic; inhibition (Homo sapiens [26]): Active

**Q.** O=C(Nc1cc(C(F)(F)F)ccc1Nc1ccc(Br)cc1)c1ccncc1 was tested. Which IC50 (HL-60 [1]; hl-60) did it give?
**A.** Not Active

**Q.** What about the IC50 (Jurkat; jurkat) of the same compound?
**A.** Not Active

**Q.** What about the IC50 (NALM-6 [2]; [28]) of the same compound?
**A.** 51.9 µM

**Q.** For O=C(Nc1cc(C(F)(F)F)ccc1N1CCOCC1)c1ccccc1, which IC50 (HL-60 [1]; hl-60) is on record?
**A.** Not Active

**Q.** And the IC50 (Jurkat; jurkat)?
**A.** Not Active

**Q.** And the IC50 (NALM-6 [2]; nalm-6)?
**A.** Not Active

**Q.** Which results are given for CCN(CC)c1ccc(C(F)(F)F)cc1NC(=O)c1cccnc1Cl?
**A.** IC50 (HL-60 [1]; [27]): 84.1 µM; IC50 (Jurkat; [29]): 88.4 µM; IC50 (NALM-6 [2]; nalm-6): Not Active

**Q.** What does the source list for O=C(Nc1cc(C(F)(F)F)ccc1N1CCCCC1)c1cccnc1?
**A.** IC50 (HL-60 [1]; hl-60): Not Active; IC50 (Jurkat; jurkat): Not Active; IC50 (NALM-6 [2]; nalm-6): Not Active

**Q.** What does the source list for O=C(Nc1cc(C(F)(F)F)ccc1N1CCCCC1)c1ccncc1?
**A.** IC50 (HL-60 [1]; [27]): 38.3 µM; IC50 (Jurkat; [29]): 75.4 µM; IC50 (NALM-6 [2]; [28]): 70.6 µM; inhibition (Homo sapiens [18]): inactive; inhibition (Homo sapiens [19]): inactive; inhibition (Homo sapiens [20]): inactive; inhibition (Homo sapiens [21]): Active; inhibition (Homo sapiens [26]): inactive
